The values below come from ChEMBL document CHEMBL2086359, “Tormentic acid derivatives: synthesis and apoptotic activity” (Eur J Med Chem, 2012).

The subject of assay [1] is DLD-1. Description: Cytotoxicity against human DLD1 cells after 96 hrs by SRB assay. The class given is functional, cell-based. In outline: (§1)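 Monolayer cultures kept in RPMI 1640 with 10% heat-inactivated FBS and penicillin/streptomycin at 37 °C, 5% CO2. Exponentially growing cells were seeded and treated 24 h later with serial dilutions (0–30 µM) for 96 h, with DMSO or DMF at most 0.5% final. Cells were fixed with 10% TCA at 4 °C and stained with 0.4% SRB for about 30 min. Plates were washed with 1% acetic acid and the dye dissolved in 10 mM Tris base. Absorbance was read at 570 nm and survival taken relative to untreated controls. IC50 was estimated from dose–response curves, averaged from at least 5 independent experiments.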
Background: The SRB assay estimates cell density from bound dye.

Assay [2] has as its system A2780. Description: Cytotoxicity against human A2780 cells after 96 hrs by SRB assay. The class given is functional, cell-based. In outline:
as §1

Assay [3] in a line: Cytotoxicity against human 518A2 cells after 96 hrs by SRB assay. The format is functional, cell-based. The gist of the method: as §1
For assay [4], the system named is 8505C. As to the kind of experiment: Cytotoxicity against human 8505C cells after 96 hrs by SRB assay. The class given is functional, cell-based. The gist of the method: as §1
Assay [5] has as its system MCF7. As to the kind of experiment: Cytotoxicity against human MCF7 cells after 96 hrs by SRB assay. The class given is functional, cell-based. In outline: as §1
Assay [6] relates to NIH3T3. As to the kind of experiment: Cytotoxicity against mouse NIH/3T3 cells after 96 hrs by SRB assay. The format is cell-based. In outline: as §1
A short description of assay [7]: Cytotoxicity against human A253 cells after 96 hrs by SRB assay. The format is functional, cell-based. In outline:
as §1

For assay [8], the system named is A549. As to the kind of experiment: Cytotoxicity against human A549 cells after 96 hrs by SRB assay. The format is functional, cell-based. In outline: as §1
Assay [9] relates to 8505C. As to the kind of experiment: Induction of apoptosis in human 8505C cells after 24 to 48 hrs by DNA laddering assay. The class given is functional, cell-based. The gist of the method:
(§2)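 About 1×10^6 cells were grown in 25 cm2 flasks to 80% and exposed to compound-loaded medium for 24–48 h, with blank medium as control. Cells were collected from the supernatant (300 g, 4 °C), washed in PBS and lysed. Lysates were digested with RNase for 2 h at 37 °C, then with proteinase K for 12 h at 50 °C. DNA was run on agarose gel electrophoresis ([…], 2 h).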

The subject of assay [10] is 518A2. As to the kind of experiment: Induction of apoptosis in human 518A2 cells after 24 to 48 hrs by DNA laddering assay. The format is functional, cell-based. In outline: as §2

Calls of active or inactive are those of the source. No cut-off for these calls is given here. A value given as a limit tells only on which side of the number the result lay.

As for `COC(=O)[C@]12CC[C@@H](C)[C@@](C)(O)[C@H]1C1=CC[C@@H]3[C@@]4(C)C[C@@H](O)[C@H](OC(=O)CCl)C(C)(C)[C@@H]4CC[C@@]3(C)[C@]1(C)CC2`, the IC50 in [1] worked out at 6 µmol; in assay [2] it was 4.1 µmol; in [3], 5.5 µmol; in [4] it was 7.5 µmol; in assay [5], 6.9 µmol; in [6], 4.2 µmol. Moreover, the IC50 in assay [7] was 4.1 µmol; in assay [8], 10 µmol. Further, the result in [9] and in assay [10] was Active.
With `COC(=O)[C@]12CC[C@@H](C)[C@@](C)(O)[C@H]1C1=CC[C@@H]3[C@@]4(C)C[C@@H](OC(C)=O)C(=O)C(C)(C)[C@@H]4CC[C@@]3(C)[C@]1(C)CC2`, the IC50 in assay [1] was 28.2 µmol; in assay [2], 9 µmol; in [3] it was 28.9 µmol; in assay [4] it was greater than 30 µmol; in assay [5], 14.8 µmol; in [6], 25.1 µmol. The IC50 in assay [7] worked out at 18.5 µmol; in assay [8], 31.3 µmol. In addition, the outcome in assay [9] and in assay [10] was Active.
As to `COC(=O)[C@]12CC[C@@H](C)[C@@](C)(O)[C@H]1C1=CC[C@@H]3[C@@]4(C)C[C@@H](OC(=O)CCl)[C@H](O)C(C)(C)[C@@H]4CC[C@@]3(C)[C@]1(C)CC2`, the IC50 amounted to 3.7 µmol in assay [1]; 2.6 µmol in assay [2]; 4.5 µmol in assay [3]; 4.6 µmol in [4]; 2.6 µmol in [5]; 2.1 µmol in [6]. Also, the IC50 in [7] turned out to be 4.6 µmol; in [8] it was 9.7 µmol. In addition, the outcome in assay [9] and in [10] was Active.
Turning to `COC(=O)[C@]12CC[C@@H](C)[C@@](C)(O)[C@H]1C1=CC[C@@H]3[C@@]4(C)C[C@@H](O)C(=O)C(C)(C)[C@@H]4CC[C@@]3(C)[C@]1(C)CC2`, the IC50 in assay [1] amounted to 18 µmol; in assay [2], 4.9 µmol; in assay [3] it was 8.9 µmol; in assay [4], 12.9 µmol; in [5] it was 9.4 µmol; in [6] it was 7.7 µmol. Besides, the results for the IC50 in assay [7] and in assay [8] were 6.8 µmol and 11.8 µmol, respectively. For the same compound, the result in assay [9] and in [10] was Active.
As to `COC(=O)[C@]12CC[C@@H](C)[C@@](C)(O)[C@H]1C1=CC[C@@H]3[C@@]4(C)CC(=O)[C@H](OC(C)=O)C(C)(C)[C@@H]4CC[C@@]3(C)[C@]1(C)CC2`, the IC50 stood at 13.5 µmol in assay [1]; 4.4 µmol in [2]; 5.6 µmol in assay [3]; 7 µmol in assay [4]; 8.2 µmol in assay [5]; 6.7 µmol in assay [6]. The IC50 in assay [7] amounted to 6.7 µmol; in [8] it was 7.8 µmol. Besides, the outcome in assay [9] and in assay [10] was Active.
As to `COC(=O)[C@]12CC[C@@H](C)[C@@](C)(O)[C@H]1C1=CC[C@@H]3[C@@]4(C)CC(=O)[C@H](O)C(C)(C)[C@@H]4CC[C@@]3(C)[C@]1(C)CC2`, the IC50 in [1] was greater than 30 µmol; in assay [2], 17.8 µmol; in assay [3], greater than 30 µmol; in assay [4], greater than 30 µmol; in assay [5], 28.7 µmol; in assay [6], 19.2 µmol. Moreover, the result in assay [9] and in assay [10] was Active.
